# thrombin 1536: human alpha-thrombin inhibitors, primary screen, counter-screen for coagulation protease inhibitor project, biochemical, 1536-well, fluorogenic AMC substrate | Boc-VPR-AMC fluorogenic substrate cleavage | inhibition, % at 5 µM | 220,000 compounds, 0.26% hits | AID 1046, 2008;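 active = inhibition at or above 40%; inactive = inhibition below 40%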;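 note: 0% = enzyme with no compound and 100% = wells without enzyme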
#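 System – human alpha-thrombin · Medium – pH 7.5 Tris (50 mM) with NaCl 150 mM, Tween 20 0.05% · Compound – single-point dosing at 5 µM, 0.2% DMSO · Incubation – enzyme reaction carried out at room temperature · Technique – fluorescence of released AMC, ex 355 nm, em 460 nm · Read-out basis – % inhibition of thrombin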
# FXIIa inh: human FXIIa protease inhibitors, primary screen, biochemical, 1536-well; purified FXIIa, Boc-QGR-AMC fluorogenic substrate, 2 h; 220,000 compounds, 0.3% hits; inhibition, % at 5 µM; Coagulation factor XII (Homo sapiens), P00748; in the data active = inhibition above about 40%;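 note: 0% = enzyme with no compound and 100% = blank without enzyme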
# FXIa inh 1536: human FXIa protease inhibitors, primary screen, biochemical, 1536-well; purified FXIa, Boc-Glu-Ala-Arg-AMC fluorogenic substrate; inhibition, % at 5 µM; 220,000 compounds, 0.14% hits; AID 798, 2007;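 active = inhibition of at least 40%; inactive = inhibition below 40%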;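 note: fluorescence of freed AMC excited at 355 nm; 0% = enzyme without compound and 100% = no enzyme blank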
# hK5 inh: human KLK5 protease inhibitors, primary screen, biochemical, 1536-well; Kallikrein-5 (Homo sapiens), Q9Y337; recombinant hK5, fluorogenic AMC substrate cleavage; inhibition, % at 5 µM; 210,000 compounds, 0.59% hits; AID 873, 2007;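 active = inhibition of 40% or more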;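 note: 0% = enzyme controls without compound and 100% = no-enzyme blanks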
# Target sequence (Q9Y337 67-293 limits assumed): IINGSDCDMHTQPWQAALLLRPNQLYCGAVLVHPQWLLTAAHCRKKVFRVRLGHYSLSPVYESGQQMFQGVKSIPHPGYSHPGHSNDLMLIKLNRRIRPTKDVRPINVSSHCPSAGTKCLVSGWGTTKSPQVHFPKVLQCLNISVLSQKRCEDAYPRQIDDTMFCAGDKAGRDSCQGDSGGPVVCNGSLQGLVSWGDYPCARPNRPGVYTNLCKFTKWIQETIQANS
# Numbers without * were called inactive; i = inactive; x = not tested or not shown. In the library only some 1% were active in any assay of this set; here they are far more common.
SMILES,thrombin 1536,FXIIa inh,FXIa inh 1536,hK5 inh
CNC(=O)COC(=O)c1ccc(Cl)c(S(N)(=O)=O)c1,12.8,25.5,20.8,48.9*
Cc1cc(-c2n[nH]c(=S)n2/N=C/c2cc([N+](=O)[O-])ccc2Cl)n[nH]1,33.0,14.5,8.0,47.0*
CNC(=O)c1cc(Cl)c(OC)c(OC)c1,-13.2,12.1,5.3,-9.8
COc1ccc(C(=O)Oc2c(C)occc2=O)cc1OC,-1.5,2.1,5.2,-2.5
O=[N+]([O-])c1cccc(/C=N/NC2=NS(=O)(=O)c3ccccc32)c1,8.2,11.3,0.0,9.1
CCCC(=O)NC(=S)Nc1ccc(Cl)cn1,16.2,16.8,1.1,111.7*
O=C(Nc1ccc(N2CCOCC2)cc1)C1CCN(S(=O)(=O)c2ccccc2F)CC1,69.9*,6.3,7.4,7.9
CCCCc1[nH]c(=O)c(C#N)c2c1CCCC2,3.1,49.4*,34.1,-6.0
O=C(Nc1cccc(C(F)(F)F)c1)C(=O)N1CCCCC1,2.9,7.6,-1.0,7.9
O=C(C1CCN(c2ccc(N3CCOCC3)nn2)CC1)N1CCN(c2ccc(F)cc2)CC1,-0.1,-9.7,-6.2,105.7*
Cc1cccc2c1c1ccc3c(c1n2C)C(=O)C=CC3=O,-7.1,8.3,2.2,0.1
Cc1cc(C(F)F)nn1CC(=O)NCc1ccccc1F,-0.3,4.2,-4.8,-3.7
COc1cccc(NC(=O)c2ncc(Cl)c(Cl)c2Cl)c1,-5.5,1.4,-2.8,-1.0
CCn1c(SCC(=O)NNC(=O)c2ccc(OC)cc2)nnc1-c1ccco1,5.6,0.8,-5.9,-4.9
CC(Sc1nnc(-c2ccco2)o1)C(=O)NCCC1=CCCCC1 (stereo not given),x,21.0,28.4,47.4*
O=C(CCC(=O)N/N=C/c1ccc(Br)s1)NCc1ccccc1,28.6,44.2*,9.9,20.4
CC1(C)CC(=O)C=C(NNC(=O)c2cccnc2)C1,20.9,28.9,19.5,64.7*
CCC1CCCCN1C(=S)Nc1cccc(S(=O)(=O)N(C)C)c1 (stereo not given),-1.7,7.0,0.3,49.1*
CC(C)C(OC(=O)c1cccs1)C(=O)NCc1ccc2c(c1)OCO2 (stereo not given),-5.0,56.8*,31.2,24.5
Cn1cc(C(=O)c2ccc(Cl)cc2Cl)cc1C(=O)N/N=C(\N)COc1ccc(F)cc1,75.7*,9.2,-0.6,-111.2
COCCNC(=O)CSc1nnc2c(Cl)cc(Cl)cn12,17.3,56.0*,1.8,52.1*
Cc1ccccc1NC(=O)C1(NC(=O)c2cccc(N3C(=O)CSC3c3ccccc3)c2)CCCCC1 (stereo not given),13.2,30.8,9.6,80.0*
CCOC(=O)CSc1nnc(NC(=O)c2cc([N+](=O)[O-])cc([N+](=O)[O-])c2)s1,92.2*,20.9,13.3,17.7
CSc1ccccc1NC(=O)CN(c1cccc(C)c1)S(C)(=O)=O,-3.0,2.2,-3.6,-23.7
COc1ccc(N(Cc2cc3cccc(C)c3[nH]c2=O)C(=O)C2CCCO2)cc1 (stereo not given),-6.0,0.7,8.8,54.0*
SMILES,thrombin 1536,FXIIa inh,FXIa inh 1536,hK5 inh
CCOC(=O)Cn1c(=NC(=O)CC)sc2c(C)cc(C)cc21,-11.7,6.5,2.7,2.5
O=C(O)c1cc(NN=Nc2ccc(Br)cc2)cc([N+](=O)[O-])c1,5.3,10.3,6.5,2.8
O=C(NCCCc1ccccc1)c1ccc(Br)o1,38.0,20.3,1.4,49.1*
Cc1ccc(-c2nnc(SCC(=O)Nc3sc(C)c(C)c3C#N)n2C)cc1,0.4,7.8,2.5,-2.5
Cn1c(N)c(C(=O)c2cc(-c3ccncc3)nc3ccccc23)c(=O)n(C)c1=O,-4.0,4.2,-2.6,-0.1
CC(C)(C)C(=O)NNC(=O)c1cc2sccc2s1,3.2,3.8,-2.5,-4.5
CCCCCOc1ccc(C(=O)NC(C(=O)O)C(C)C)cc1 (stereo not given),8.9,-0.6,11.2,41.0*
CC1(C)CC2CC(C)(CN2C(=O)c2cc(-c3ccccc3O)on2)C1 (stereo not given),26.3,28.8,7.8,45.4*
CCC(=O)Nc1nc(-c2ccccc2)nc(SC)c1C(C)=O,-22.5,4.6,-8.9,-3.9
O=C(NCCCn1ccnc1)c1ccccc1NS(=O)(=O)c1ccc(F)c(F)c1,16.9,-4.7,4.5,86.5*
CCOc1ccc(CCNC(=O)c2cc3ccccn3n2)cc1OCC,9.3,9.3,7.2,59.5*
C/C(=N\NC(=O)c1nn(C)c(C)c1Br)c1cccc(NC(=O)c2ccoc2C)c1,-5.1,10.1,8.1,-11.9
CC1CCc2c(sc(NC(=O)COC(=O)C3CCCO3)c2C#N)C1 (stereo not given),45.2*,23.7,26.5,23.6
COc1ccc(Oc2ccccc2/C=N/O)cc1,-0.7,-0.3,1.2,116.7*
O=S(=O)(Nc1cc(C(F)(F)F)ccc1N1CCOCC1)c1ccc2ccccc2c1,-2.4,11.9,5.8,-16.8
COc1cccc(CC(NC(C)=O)C(=O)NC2CCN(C(=O)C3CC3)CC2)c1OC (stereo not given),6.8,7.2,-0.4,-4.2
COc1ccc(C(OC(=O)c2ccco2)C(=O)NC2CCCCC2)cc1OC (stereo not given),36.5,14.8,7.9,83.1*
CC(OC(=O)C1CCN(S(=O)(=O)c2ccc(Cl)cc2)CC1)C(=O)N1CCc2ccccc21 (stereo not given),-1.2,0.4,-3.7,-2.8
Cc1ccc(NC(=O)/C(=C\c2ccc([N+](=O)[O-])cc2)NC(=O)c2ccccc2)cc1,3.6,14.7,5.6,-4.9
Cn1c(SCC(=O)NC(C)(C)C)nnc1-c1ccc(C(C)(C)C)cc1,18.3,9.1,17.3,41.5*
CNC(=O)c1ccsc1NC(=O)c1ccc(Cl)s1,-0.8,15.0,4.5,-10.5
CCC(=O)c1ccccc1OCCSc1nc(C)cc(=O)[nH]1,2.2,-0.1,-1.9,145.7*
COc1cc(/C=N/NC(=O)c2ccc(O)cc2)ccc1OCC(=O)N1CC(C)OC(C)C1 (stereo not given),5.7,8.2,3.1,4.3
CCOC(=O)c1c(C)nc(-c2ccccc2)nc1NC(=O)CC,33.6,20.3,10.8,58.2*
Cc1cc(C(C)(C)C)cc(C)c1C(=O)O,-12.4,1.8,-2.9,-1.9
CCOc1ccc(NC(=O)Nc2cc(OCC(F)(F)F)cc(OCC(F)(F)F)c2)cc1,-7.4,10.9,-1.5,-7.6
O=C(N/N=C/c1c[nH]c2ccccc12)c1cc(-c2ccc3ccccc3c2)n[nH]1,-4.7,11.7,7.1,-6.6
Cc1ccc(-c2cc(C(=O)Nc3ccc(S(=O)(=O)Nc4cc(C)on4)cc3)c3ccccc3n2)c(C)c1,3.2,72.2*,6.2,7.0
